A short description of experiment [1]: Inhibition of Escherichia coli DdlB. An outline of the steps:
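Purified E. coli DdlB in 38.5 mM Hepes pH 8.0, 3.25 mM MgCl2, 6.5 mM (NH4)2SO4, 700 µM D-Ala, 500 µM ATP, 5% DMSO, with a range of inhibitor concentrations. Incubated 30 min at 37 °C. Released phosphate detected by Biomol reagent, A650 after 5 min. IC50 taken from residual activity versus no-inhibitor control. Means of two independent experiments.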

Experiment [2] concerns Escherichia coli. The experiment is described as follows: Antibacterial activity against Escherichia coli 1411. In kind it is functional. In short, it runs like this:
(§1)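 Broth microdilution MIC in IsoSensitest broth; inoculum 10⁴ cells per mL for E. coli, 10⁶ cells per mL for S. aureus. Compounds in 2-fold dilution series prepared in 50% DMSO. Incubated 16 h at 37 °C with OD600 read every 10 min, shaken 30 s before each read. MIC = lowest concentration preventing growth.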

Experiment [3] concerns Escherichia coli. The experiment is described as follows: Antibacterial activity against acrAB deficient Escherichia coli 1411. It counts as functional. In short, it runs like this: as §1
A further experiment concerns Staphylococcus aureus. The experiment is described as follows: Antibacterial activity against Staphylococcus aureus 8325-4. It counts as functional. In short, it runs like this:
as §1

The subject of experiment [4] is Escherichia coli. The experiment is described as follows: Inhibition of Escherichia coli DdlB assessed as residual activity at 500 uM. An outline of the steps:
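Endpoint phosphate-release assay using purified DdlB with 500 µM test compound, 700 µM D-Ala, 500 µM ATP, in 38.5 mM Hepes pH 8.0 with MgCl2, (NH4)2SO4 and 5% DMSO. Run 30 min at 37 °C, then Biomol reagent and A650 read. Residual activity relative to an uninhibited assay. Mean of two independent experiments.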

The values that follow come from ChEMBL document CHEMBL1139126, “Diazenedicarboxamides as inhibitors of D-alanine-D-alanine ligase (Ddl)” (Bioorg Med Chem Lett, 2007).

Converted amounts (≈) assume the structure as drawn. A value given as a limit tells only on which side of the number the result lay.

As usually defined, the IC50 is the concentration that inhibits the measured activity by half. By MIC is commonly meant the lowest concentration that inhibits growth of the organism. Take `O=C(/N=N/C(=O)NCc1ccncc1)NCCCl`: the IC50 in experiment [1] stood at 236 µM. Moreover, the minimum inhibitory concentration (MIC) was 128 µg/mL (≈ 475 µM) in the experiment with Escherichia coli [2], 128 µg/mL (≈ 475 µM) with Escherichia coli [3] and over 256 µg/mL against Staphylococcus aureus.

`O=C(/N=N/C(=O)NCc1cccnc1)NCc1cccnc1`: in experiment [1], the IC50 was determined as 123 µM. Besides, the MIC against Escherichia coli [2], against Escherichia coli [3] and with Staphylococcus aureus was over 256 µg/mL in each case.

Molecule `O=C(/N=N/C(=O)Nc1ccccc1)NCc1ccccn1` had a half-maximal inhibitory concentration (IC50) in experiment [1] of 111 µM. Also, the minimal inhibitory concentration (MIC) against Escherichia coli [2], against Escherichia coli [3] and in the experiment on Staphylococcus aureus was 64 µg/mL (≈ 226 µM) each time.

For the molecule `CC(C)c1ccc(NC(=O)/N=N/C(=O)NCCCl)cc1`, half-maximal inhibition in experiment [1] (IC50) required 49 µM. Besides, the MIC against Escherichia coli [2], with Escherichia coli [3] and against Staphylococcus aureus was over 256 µg/mL in each case.

For the molecule `COC(=O)NNC(=O)NCCCl`, the Activity with Escherichia coli [4] worked out at 5%.

As to `CCOC(=O)NNC(=O)Nc1ccc(F)cc1`, in the experiment with Escherichia coli [4], the Activity is 0%.

In experiment [1], `O=C(/N=N/C(=O)NCCCl)NCCCl` returned a half-maximal inhibitory concentration (IC50) of 133 µM. In addition, the MIC in the experiment with Escherichia coli [2], in the experiment with Escherichia coli [3] and in the experiment with Staphylococcus aureus was over 256 µg/mL each time.

Take `COC(=O)/N=N/C(=O)NCCCl`: the Activity in the experiment on Escherichia coli [4] is 7%.

Consider `CN(C)CCNC(=O)NNC(=O)Nc1ccccc1`, for which the Activity with Escherichia coli [4] turned out to be 2%.

Take `CCOC(=O)/N=N/C(=O)Nc1ccccc1`: the Activity with Escherichia coli [4] turned out to be 1%.

Regarding `CCOC(=O)NNC(=O)Nc1ccccc1`, the Activity in the experiment on Escherichia coli [4] turned out to be 1%.

Molecule `O=C(/N=N/C(=O)Nc1cccc(Cl)c1)NCc1cccnc1` registered an IC50 in experiment [1] of 15 µM. In addition, the MIC against Escherichia coli [2] was determined as 64 µg/mL (≈ 201 µM); in the experiment with Escherichia coli [3], 64 µg/mL (≈ 201 µM); in the experiment with Staphylococcus aureus, 256 µg/mL (≈ 806 µM).

`CCC(C)c1ccc(NC(=O)/N=N/C(=O)NCCCl)cc1` (stereo not drawn) yielded an IC50 in experiment [1] of 25 µM. In addition, the MIC in the experiment with Escherichia coli [2], in the experiment with Escherichia coli [3] and against Staphylococcus aureus was over 256 µg/mL in each case.

Molecule `O=C(/N=N/C(=O)Nc1ccccc1)NCc1ccncc1` displayed a concentration for half-maximal inhibition (IC50) in experiment [1] of 106 µM. For the same molecule, the minimal inhibitory concentration (MIC) was found to be 64 µg/mL (≈ 226 µM) in the experiment with Escherichia coli [2], 32 µg/mL (≈ 113 µM) against Escherichia coli [3] and 128 µg/mL (≈ 452 µM) in the experiment with Staphylococcus aureus.

As for `CCOC(=O)/N=N/C(=O)Nc1cccc(Cl)c1`, in the experiment on Escherichia coli [4], the Activity is 33%.

In experiment [1], `CC(C)(C)c1ccc(NC(=O)/N=N/C(=O)NCc2ccncc2)cc1` returned an IC50 of over 500 µM.

As to `CCOC(=O)/N=N/C(=O)Nc1ccc([N+](=O)[O-])cc1`, the Activity in the experiment on Escherichia coli [4] came to 40%.

As to `CCOC(=O)NNC(=O)Nc1ccc([N+](=O)[O-])cc1`, the Activity with Escherichia coli [4] is 1%.

As for `O=C(NCc1cccnc1)NNC(=O)Nc1ccccc1`, the Activity in the experiment on Escherichia coli [4] was 0%.

In the case of `N[C@@H]1CONC1=O` [CYCLOSERINE], in experiment [1], the IC50 was determined as 314 µM. Further, the minimum inhibitory concentration (MIC) is 16 µg/mL (≈ 157 µM) against Escherichia coli [2], 16 µg/mL (≈ 157 µM) in the experiment with Escherichia coli [3] and 32 µg/mL (≈ 313 µM) in the experiment with Staphylococcus aureus.

In the case of `O=C(/N=N/C(=O)Nc1ccccc1)NCc1cccnc1`, the IC50 in experiment [1] was 36 µM. Also, the minimal inhibitory concentration (MIC) was 64 µg/mL (≈ 226 µM) in the experiment on Escherichia coli [2], 64 µg/mL (≈ 226 µM) against Escherichia coli [3] and 128 µg/mL (≈ 452 µM) in the experiment on Staphylococcus aureus.

As for `CCOC(=O)/N=N/C(=O)Nc1ccc(F)cc1`, the Activity in the experiment on Escherichia coli [4] stood at 37%.

With `O=C(/N=N/C(=O)Nc1cccc(Cl)c1)NCc1ccncc1`, in experiment [1], the half-maximal inhibitory concentration (IC50) stood at 33 µM. Also, the minimal inhibitory concentration (MIC) in the experiment on Escherichia coli [2], against Escherichia coli [3] and in the experiment with Staphylococcus aureus was 64 µg/mL (≈ 201 µM) in each case.

In the case of `O=C(/N=N/C(=O)NCc1ccccn1)NCCCl`, the IC50 in experiment [1] amounted to 119 µM. The minimal inhibitory concentration (MIC) in the experiment on Escherichia coli [2], against Escherichia coli [3] and against Staphylococcus aureus was over 256 µg/mL in each case.

On to `CCOC(=O)NNC(=O)Nc1cccc(Cl)c1`, for which, in the experiment with Escherichia coli [4], the Activity was 0%.

`O=C(NCc1cccnc1)NNC(=O)Nc1cccc(Cl)c1`: the Activity in the experiment with Escherichia coli [4] amounted to 3%.

In experiment [1], `O=C(/N=N/C(=O)Nc1ccc(F)cc1)NCc1ccncc1` displayed an IC50 of 73 µM. The minimum inhibitory concentration (MIC) with Escherichia coli [2] worked out at 64 µg/mL (≈ 212 µM); in the experiment with Escherichia coli [3], 64 µg/mL (≈ 212 µM); in the experiment on Staphylococcus aureus it was 128 µg/mL (≈ 425 µM).

For `CN(C)CCNC(=O)/N=N/C(=O)Nc1ccccc1`, the 50% inhibitory concentration (IC50) in experiment [1] was over 500 µM.

`O=C(/N=N/C(=O)NC1CCCCC1)NCc1ccncc1`: the half-inhibitory concentration (IC50) in experiment [1] stood at 121 µM. Further, the values for the minimum inhibitory concentration (MIC) against Escherichia coli [2], against Escherichia coli [3] and in the experiment on Staphylococcus aureus were 256 µg/mL (≈ 885 µM), 256 µg/mL (≈ 885 µM) and 128 µg/mL (≈ 442 µM), respectively.

Regarding `CC(C)(C)OC(=O)/N=N/C(=O)NCCCl`, the Activity in the experiment with Escherichia coli [4] stood at 7%.

`COC(=O)NNC(=O)NC1CCCCC1`: the Activity with Escherichia coli [4] is 1%.
